According to ChEMBL document CHEMBL4431302, “Vobatensines A-F, Cytotoxic Iboga-Vobasine Bisindoles from Tabernaemontana corymbosa” (J Nat Prod, 2016):
pIC50: −log10 of the molar value.

Key:
MDA-MB-231 = assay: Growth inhibition of human MDA-MB-231 cells after 72 hrs by MTT assay; format: functional, cell-based; conditions: MDA-MB-231, 72 h
In short: (§1)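 Cytotoxicity run by a previously reported procedure, with vincristine and cisplatin as positive controls.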

A549 = assay: Growth inhibition of human A549 cells after 72 hrs by MTT assay; format: functional, cell-based; conditions: A549, 72 h; in short: as §1
LNCaP = assay: Growth inhibition of human LNCAP cells after 72 hrs by MTT assay; format: functional, cell-based; in short: as §1
KB/VJ300 [1] = assay: Growth inhibition of human KB/VJ300 cells after 72 hrs by MTT assay; format: functional, cell-based; conditions: KB/VJ300, 72 h; in short: as §1
MCF7 = assay: Growth inhibition of human MCF7 cells after 72 hrs by MTT assay; format: functional, cell-based; conditions: MCF7, 72 h; in short: as §1
PC-3 = assay: Growth inhibition of human PC3 cells after 72 hrs by MTT assay; format: functional, cell-based; conditions: PC-3, 72 h; in short: as §1
[2] = Growth inhibition of human KB/S cells after 72 hrs by MTT assay; format: functional; in short: as §1
HT-29 = assay: Growth inhibition of human HT-29 cells after 72 hrs by MTT assay; format: functional, cell-based; conditions: HT-29, 72 h; in short: as §1
HCT-116 = assay: Growth inhibition of human HCT116 cells after 72 hrs by MTT assay; format: functional, cell-based; conditions: HCT-116, 72 h; in short: as §1
KB/VJ300 [3] = assay: Growth inhibition of human KB/VJ300 cells after 72 hrs in presence of vincristine by MTT assay; format: functional, cell-based; conditions: KB/VJ300, 72 h
In short: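 Vincristine-resistant KB/VJ300 cells were exposed to test compound together with vincristine at 0.1 μg/mL, a multidrug-resistance reversal set-up. Cytotoxicity was run by a previously reported procedure, with vincristine and cisplatin as positive controls.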

Structure (SMILES)	pIC50 (MDA-MB-231)	pIC50 (A549)	pIC50 (LNCaP)	pIC50 (KB/VJ300 [1])	pIC50 (MCF7)	pIC50 (PC-3)	pIC50 [2]	pIC50 (HT-29)	pIC50 (HCT-116)	pIC50 (KB/VJ300 [3])
C/C=C1/CN(C)[C@H]2Cc3c([nH]c4ccccc34)[C@@H](c3cc4[nH]c5c(c4cc3OC)CCN3C[C@H]4C[C@H]([C@@H](C)O)[C@H]3[C@H]5C4)C[C@H]1[C@@H]2C(=O)OC	5.41	5.01	< 5.00	5.14	5.06	5.24	5.09	5.92	5.52	< 5.00
CC[C@]1(O)C[C@H]2CN(CCc3c([nH]c4ccccc34)[C@@](C(=O)OC)(c3cc4c(cc3OC)N(C=O)[C@H]3[C@@](O)(C(=O)OC)[C@H](OC(C)=O)[C@]5(CC)C=CCN6CC[C@]43[C@@H]65)C2)C1 [VINCRISTINE]	–	–	–	5.18	–	–	8.62	–	–	–
C/C=C1/CN(C)[C@H]2Cc3c([nH]c4ccccc34)[C@@H](c3cc4[nH]c5c(c4cc3OC)CCN3C[C@H]4C[C@H](CC)[C@H]3[C@H]5C4)C[C@H]1[C@@H]2C(=O)OC	5.60	5.17	< 5.00	5.30	5.22	5.55	5.28	6.03	5.80	5.15
C/C=C1/CN(C)[C@H]2Cc3c([nH]c4ccccc34)[C@@H](c3c(OC)ccc4[nH]c5c(c34)CCN3C[C@H]4C[C@H](CC)[C@H]3[C@H]5C4)C[C@H]1[C@@H]2C(=O)OC	5.34	< 5.00	< 5.00	4.52 to 5.00	< 5.00	5.11	< 5.00	5.72	5.13	5.02 to 5.05
C/C=C1/CN(C)[C@H]2Cc3c([nH]c4ccccc34)[C@@H](c3cc4c(cc3OC)C(=O)[C@@]3(CCN5C[C@H]6C[C@H](CC)[C@H]5[C@H]3C6)N4)C[C@H]1[C@@H]2C(=O)OC	5.11	5.04	5.00	5.04	5.03	5.06	5.08	5.54	5.15	5.48
C/C=C1/CN2CC[C@]34C(=C(C=O)C1C[C@H]23)Nc1cc([C@H]2C[C@@H]3/C(=C\C)CN(C)[C@@H](Cc5c2[nH]c2ccccc52)[C@H]3C(=O)OC)ccc14	5.35	5.04	< 5.00	< 5.00	5.07	5.27	< 5.00	5.89	5.17	< 5.00
CC[C@@H]1CN(C)[C@H]2Cc3c([nH]c4ccccc34)[C@@H](c3cc4[nH]c5c(c4cc3OC)CCN3C[C@H]4C[C@H]([C@@H](C)O)[C@H]3[C@H]5C4)C[C@H]1[C@@H]2C(=O)OC	5.44	5.02	< 5.00	5.09	5.03	5.16	5.10	5.62	5.46	5.07
C/C=C1/CN(C)[C@H]2Cc3c([nH]c4ccccc34)[C@@H](c3cc4c(cc3OC)[C@@]3(O)CCN5C[C@H]6C[C@H](CC)[C@H]5[C@@H](C6)C3=N4)C[C@H]1[C@@H]2C(=O)OC	< 5.00	< 5.00	< 5.00	4.52 to 5.00	< 5.00	5.25	< 5.00	5.14	5.01	5.04 to 5.05
CC[C@@H]1CN(C)[C@H]2Cc3c([nH]c4ccccc34)[C@@H](c3cc4[nH]c5c(c4cc3OC)CCN3C[C@H]4C[C@H](CC)[C@H]3[C@H]5C4)C[C@H]1[C@@H]2C(=O)OC	5.55	< 5.00	< 5.00	5.08	5.47	5.46	5.10	6.04	5.54	5.03
COc1ccc(CCN(C)CCCC(C#N)(c2ccc(OC)c(OC)c2)C(C)C)cc1OC (stereo not given) [VERAPAMIL]	–	–	–	< 5.00	–	–	< 5.00	–	–	5.34
CC[C@@H]1CN(C)[C@H]2Cc3c([nH]c4ccccc34)[C@@H](c3cc4c(cc3OC)C(=O)[C@@]3(CCN5C[C@H]6C[C@H](CC)[C@H]5[C@H]3C6)N4)C[C@H]1[C@@H]2C(=O)OC	5.48	5.08	< 5.00	< 5.00	5.12	5.09	< 5.00	5.74	5.11	5.29
